pIC50, pKi: −log10 of the molar value.

Consider 12 molecules from ChEMBL document CHEMBL4425138, “Probing Lipophilic Adamantyl Group as the P1-Ligand for HIV-1 Protease Inhibitors: Design, Synthesis, Protein X-ray Structural Studies, and Biological Evaluation” (J Med Chem, 2016).

For assay [1], the system named is Human immunodeficiency virus 1. Nature of the assay: Antiviral activity against darunavir resistant HIV1 harboring protease L10I/I15V/K20R/L24I/V32I/M36I/M46L/L63P/A71T/V82A/L89M mutant at 20 passages infected in human MT4 cells by p24 assay. In kind it is functional, organism-based. Conditions: Human immunodeficiency virus 1, MT4. The gist of the method: (§1)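 MT-4 cells (1×10^4) infected with 50 TCID50 of virus and cultured across a range of compound concentrations. Virus was wild-type HIV-1 NL4-3 or a multidrug-resistant variant (HIV-1B, HIV-1C, or DRV-resistant P20). IC50 from p24 assay. Run in triplicate. Values are means (±1 SD) from two independent experiments.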

In assay [2] the test system is Human immunodeficiency virus 1. As to the kind of experiment: Antiviral activity against multi-drug resistant HIV1B harboring protease L10I/L33I/M36I/M46I/F53L/K55R/I62V/L63P/A71V/G73S/V82A/L90M/I93L mutant infected in human MT4 cells by p24 assay. Conditions: Human immunodeficiency virus 1, B. In kind it is functional, organism-based. The method in brief: as §1
Assay [3] deals with Human immunodeficiency virus 1. Nature of the assay: Antiviral activity against wild type HIV1 NL4-3 infected in human MT4 cells by p24 assay. In kind it is functional, organism-based. The note with it: Human immunodeficiency virus 1, NL4-3, MT4. The method in brief: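 MT-4 cells (1×10^4) infected with 50 TCID50 of virus and cultured across a range of compound concentrations. IC50 from p24 assay. Run in triplicate. Values are means (±1 SD) from two independent experiments.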

The subject of assay [4] is Human immunodeficiency virus 1. As to the kind of experiment: Antiviral activity against multi-drug resistant HIV1C harboring protease L10I/I15V/K20R/L24I/M36I/M46L/I54V/I62V/L63P/K70Q/V82A/L89M mutant infected in human MT4 cells by p24 assay. In kind it is functional, organism-based. Conditions: Human immunodeficiency virus 1, C. The method in brief:
as §1

Assay [5] addresses Protease (Human immunodeficiency virus 1, UniProt Q9YQ12). Nature of the assay: Inhibition of HIV1 protease using Abz-NleF*-6 as substrate preincubated for 5 to 10 mins followed by substrate addition measured after 1 hr by fluorometric assay.
The subject of assay [6] is Human immunodeficiency virus. As to the kind of experiment: Antiviral activity against HIV1 […] infected in human MT2 cells by MTT assay. In kind it is functional, organism-based. The note with it: Human immunodeficiency virus 1, MT2. The gist of the method: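 MT-2 human T-lymphoid cells infected with 100 TCID50 of HIV-1 LAI and cultured with each inhibitor. IC50 read by MTT assay. Run in triplicate. Values are means (±1 SD) from two independent experiments.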
In general terms: Formazan colour is commonly taken as a measure of viable cells.

Protease, sequence (Q9YQ12 whole entry): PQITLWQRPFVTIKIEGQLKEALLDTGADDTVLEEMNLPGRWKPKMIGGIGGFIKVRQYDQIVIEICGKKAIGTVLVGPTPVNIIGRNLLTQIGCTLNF

Broadly, the pIC50 is the IC50 on a negative log10 scale, so that one unit is a factor of ten. The low end stands for a large IC50, the high end for a small IC50. As for `CC(C)CN(C[C@@H](O)[C@H](Cc1ccccc1)NC(=O)O[C@H]1CCOC1)S(=O)(=O)c1ccc(N)cc1`, the negative-log IC50 (pIC50) in assay [1] is below 6.00; in assay [2] it was 6.07; in assay [3] it was 7.77; in assay [4] it was 6.37.
Consider `CC(C)CN(C[C@@H](O)[C@H](Cc1ccccc1)NC(=O)O[C@H]1CO[C@H]2OCC[C@H]21)S(=O)(=O)c1ccc(N)cc1`, for which the negative logarithm of the IC50 (pIC50) was 7.06 in assay [1], 7.37 in assay [2] and 7.52 in assay [4].
For orientation: pKi means −log10 of the Ki, conventionally taken in molar units. Read a high pKi as a small Ki. `COc1ccc(S(=O)(=O)N(C[C@@H](O)[C@H](CC23CC4CC(CC(C4)C2)C3)NC(=O)O[C@H]2CO[C@H]3OCC[C@H]32)c2ccccc2)cc1` had a pKi in assay [5] of 8.96.
Take `COc1ccc(S(=O)(=O)N(CC(C)C)C[C@@H](O)[C@H](CC23CC4CC(CC(C4)C2)C3)NC(=O)O[C@H]2CO[C@H]3OCCC[C@H]32)cc1`: the pKi in assay [5] was 8.72. For the same molecule, in assay [6], the pIC50 is 6.34.
Take `COc1ccc(S(=O)(=O)N(CC(C)C)C[C@@H](O)[C@H](CC23CC4CC(CC(C4)C2)C3)NC(=O)O[C@H]2CCOC2)cc1`: the negative-log Ki (pKi) in assay [5] is 9.27. Also, the pIC50 in assay [1] was below 6.00; in assay [2], below 6.00; in assay [6] it was 7.41; in assay [3], 6.34; in assay [4], below 6.00.
On to `COc1ccc(S(=O)(=O)N(Cc2ccccc2)C[C@@H](O)[C@H](CC23CC4CC(CC(C4)C2)C3)NC(=O)O[C@H]2CO[C@H]3OCC[C@H]32)cc1`, for which the pKi in assay [5] was 8.07. This molecule also had a pIC50 in assay [6] of 6.51.
For `CC(C)CN(C[C@@H](O)[C@H](CC12CC3CC(CC(C3)C1)C2)NC(=O)O[C@H]1CCOC1)S(=O)(=O)c1ccc(N)cc1`, the negative-log Ki (pKi) in assay [5] is 8.47. In addition, in assay [6], the negative-log IC50 (pIC50) is 6.24.
Turning to `COc1ccc(S(=O)(=O)N(CC(C)C)C[C@@H](O)[C@H](CC23CC4CC(CC(C4)C2)C3)NC(=O)O[C@H]2CO[C@H]3OCC[C@H]32)cc1`, in assay [5], the negative-log Ki (pKi) was 9.32. The pIC50 in assay [1] is below 6.00; in assay [2] it was below 6.00; in assay [6], 7.49; in assay [3] it was 7.82; in assay [4], 6.44.
In assay [5], `COc1ccc(S(=O)(=O)N(CC(C)C)C[C@@H](O)[C@H](CC23CC4CC(CC(C4)C2)C3)NC(=O)O[C@@H]2CCOC2)cc1` gave a negative logarithm of the Ki (pKi) of 8.55.
In the case of `COc1ccc(S(=O)(=O)N(CC(C)C)C[C@@H](O)[C@H](CC23CC4CC(CC(C4)C2)C3)NC(=O)O[C@@H]2CO[C@@H]3OCCC[C@@H]32)cc1`, the negative logarithm of the Ki (pKi) in assay [5] is 7.62. This molecule gave a pIC50 in assay [6] below 6.00.
The like results for `CC(C)CN(C[C@@H](O)[C@H](CC12CC3CC(CC(C3)C1)C2)NC(=O)O[C@H]1CO[C@H]2OCC[C@H]21)S(=O)(=O)c1ccc(N)cc1` were, in that order, 9.14 and 7.22.
`COc1ccc(S(=O)(=O)N(CC(C)C)C[C@@H](O)[C@H](CC23CC4CC(CC(C4)C2)C3)NC(=O)O[C@@H]2CO[C@@H]3OCC[C@@H]32)cc1` gave a pKi in assay [5] of 9.00.
